Where a chain is given by its changes, count along the chain named.
Columns and labels:
Assay type in all cases: in vitro ADME
[1] = molecular target: T1, AKR1C4 (Homo sapiens, UniProt P17516); assay: Metabolite identification, overnight incubation with recombinant AKR1C4; conditions: 200 µM EXE, 18-h incubation, 1.5 µg recombinant AKR1C4
T1 sequence (P17516 1-323): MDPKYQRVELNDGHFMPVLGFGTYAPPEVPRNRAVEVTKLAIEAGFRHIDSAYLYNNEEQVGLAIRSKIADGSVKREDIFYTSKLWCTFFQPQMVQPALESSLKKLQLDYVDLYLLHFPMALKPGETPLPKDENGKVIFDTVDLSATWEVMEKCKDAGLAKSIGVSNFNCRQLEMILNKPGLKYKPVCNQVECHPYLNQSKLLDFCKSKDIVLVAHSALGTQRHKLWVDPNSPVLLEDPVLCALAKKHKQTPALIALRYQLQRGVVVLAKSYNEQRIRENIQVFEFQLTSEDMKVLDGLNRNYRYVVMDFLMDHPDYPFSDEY
Outline: (§1)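 Wildtype enzyme was His-tagged, expressed in E. coli BL21 (IPTG induction), Ni-NTA purified and dialysed against PBS. It was stopped with ice-cold acetonitrile and centrifuged. UPLC/ESI+ full scan (m/z 100–450) was followed by targeted MS/MS transitions. Retention times were matched to synthetic 17α/17β-dihydro standards.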

[2] = Kinetics of EXE reduction to 17β-DHE, pooled human liver cytosol
[3] = molecular target: AKR1C2 (Homo sapiens, UniProt P52895); assay: Kinetics of EXE reduction to 17β-DHE, recombinant AKR1C2; conditions: wildtype AKR1C2
AKR1C2, sequence (P52895 whole entry): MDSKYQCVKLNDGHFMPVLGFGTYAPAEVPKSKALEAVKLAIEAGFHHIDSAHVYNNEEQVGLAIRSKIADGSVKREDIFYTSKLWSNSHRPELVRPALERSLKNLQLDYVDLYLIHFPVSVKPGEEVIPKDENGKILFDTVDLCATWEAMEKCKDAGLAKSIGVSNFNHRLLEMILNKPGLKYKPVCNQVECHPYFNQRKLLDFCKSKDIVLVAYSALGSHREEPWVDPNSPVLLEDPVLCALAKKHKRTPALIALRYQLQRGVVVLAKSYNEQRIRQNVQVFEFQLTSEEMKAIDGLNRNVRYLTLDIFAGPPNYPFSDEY

[4] = molecular target: T2, AKR1C1 (Homo sapiens, UniProt Q04828); assay: Metabolite identification, overnight incubation with recombinant AKR1C1; conditions: 200 µM EXE, 18-h incubation, 1.5 µg recombinant AKR1C1
T2 sequence (Q04828 whole entry): as the sequence (P52895 whole entry) above, with V38T, H47R, V54L, S87C, M151V, H170R, L172Q counted along it
Outline: as §1

[5] = molecular target: T3, AKR1C3 (Homo sapiens, UniProt P42330); assay: Metabolite identification, overnight incubation with recombinant AKR1C3; conditions: 200 µM EXE, 18-h incubation, 1.5 µg recombinant AKR1C3
T3 sequence (P42330 whole entry): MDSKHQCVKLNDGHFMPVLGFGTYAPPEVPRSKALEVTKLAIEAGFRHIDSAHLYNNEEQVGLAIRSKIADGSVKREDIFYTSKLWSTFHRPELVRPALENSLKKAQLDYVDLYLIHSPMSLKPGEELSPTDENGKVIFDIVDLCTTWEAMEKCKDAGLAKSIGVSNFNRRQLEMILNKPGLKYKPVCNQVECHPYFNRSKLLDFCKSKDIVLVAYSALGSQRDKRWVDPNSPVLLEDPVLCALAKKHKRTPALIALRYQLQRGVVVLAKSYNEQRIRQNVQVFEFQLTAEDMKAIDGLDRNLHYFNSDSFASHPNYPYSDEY
Outline: as §1

[6] = molecular target: T3, AKR1C3; assay: Kinetics of EXE reduction to 17β-DHE, recombinant AKR1C3
[7] = molecular target: AKR1C3 Glu77Gly (Homo sapiens, UniProt P42330, E77G); assay: Kinetics of EXE reduction to 17β-DHE, recombinant AKR1C3 Glu77Gly; conditions: for VMAX: normalized to enzyme purity
AKR1C3 Glu77Gly, sequence (P42330 whole entry E77G): as the sequence (P42330 whole entry) above, with E77G counted along it

[8] = molecular target: AKR1C3 Lys104Asn (Homo sapiens, UniProt P42330, K104N); assay: Kinetics of EXE reduction to 17β-DHE, recombinant AKR1C3 Lys104Asn
AKR1C3 Lys104Asn, sequence (P42330 whole entry K104N): as the sequence (P42330 whole entry) above, with K104N counted along it

[9] = Metabolite identification, overnight incubation with pooled human liver cytosol; conditions: 200 µM EXE, 18-h incubation, 7.5 µg pooled human liver cytosol, PBS pH 7.4, 37°C, NADPH regeneration system
[10] = molecular target: T2, AKR1C1; assay: Kinetics of EXE reduction to 17β-DHE, recombinant AKR1C1; conditions: wildtype AKR1C1
[11] = molecular target: T4, AKR1C4 Leu311Val (Homo sapiens, UniProt P17516, L311V); assay: Kinetics of EXE reduction to 17β-DHE, recombinant AKR1C4 Leu311Val
T4 sequence (P17516 1-323 L311V): T1 sequence (P17516 1-323) with L311V

- metabolites formed [1]: both stereoisomers of DHE
- Km at 90 min ([2]; human, pooled human liver cytosol, pH 7.4): 55.7 ± 1.9 µM
- CLINT ([3]; VMAX/KM): 0.0051 µL/min/mg
- VMAX ([3]; normalized to enzyme purity): 84.2 ± 15.6 picomoles·min^−1·mg^−1
- metabolites formed [4]: only 17β-DHE formation
- metabolites formed [5]: only 17β-DHE formation
- VMAX of AKR1C3 relative to AKR1C4 ([6]; higher than AKR1C4): 36 fold
- Km ([6]; wildtype AKR1C3, 17β-DHE formation): 12.3 ± 1.1 µM
- CLINT ([6]; wildtype AKR1C3, VMAX/KM): 0.0068 µL/min/mg
- VMAX ([6]; wildtype AKR1C3, normalized to enzyme purity): 83.3 ± 15.4 picomoles·min^−1·mg^−1
- Km ([7]; AKR1C3 Glu77Gly (rs11551177), 17β-DHE formation): 13.9 ± 2.2 µM
- CLINT ([7]; AKR1C3 Glu77Gly, VMAX/KM): 0.00014 µL/min/mg
- VMAX ([7]; AKR1C3 Glu77Gly): 1.9 ± 0.2 picomoles·min^−1·mg^−1
- VMAX ([7]; AKR1C3 Glu77Gly, listed as EXE): 1.9 ± 0.2 picomoles·min^−1·mg^−1
- Km ([8]; AKR1C3 Lys104Asn (rs12387), 17β-DHE formation): 16.8 ± 1 µM
- CLINT ([8]; AKR1C3 Lys104Asn, VMAX/KM): 0.00038 µL/min/mg
- VMAX ([8]; AKR1C3 Lys104Asn, normalized to enzyme purity): 6.4 ± 0.3 picomoles·min^−1·mg^−1
- CLINT ([10]; VMAX/KM): 0.002 µL/min/mg
- VMAX ([10]; normalized to enzyme purity): 71.1 ± 1.5 picomoles·min^−1·mg^−1
- Km ([11]; AKR1C4 Leu311Val (rs17134592), 17β-DHE formation): 11.9 ± 2 µM
- CLINT ([11]; AKR1C4 Leu311Val, VMAX/KM): 0.00053 µL/min/mg
- VMAX ([11]; AKR1C4 Leu311Val, normalized to enzyme purity): 6.3 ± 0.8 picomoles·min^−1·mg^−1
SMILES: C=C1C[C@@H]2[C@H](CC[C@]3(C)C(=O)CC[C@@H]23)[C@@]2(C)C=CC(=O)C=C12 [exemestane, 6-methylenandrosa-1,4-diene-3-17-dione]
- maximum rate of 17β-DHE formation (VMAX) ([2]; 5 µg pooled HLC, 90-min incubation, EXE 0.5–400 µM): 21 ± 4.8 pmol/min/mg
- metabolite formed [9]: 17β-DHE although a lesser amount of 17α-DHE was detected as well

Reference: publication PMC5088049 (Pharmacogenetics and genomics, 2016)
